Experimental data taken from ChEMBL document CHEMBL1121685, “Development of new mitomycin C and porfiromycin analogues” (J Med Chem, 1981).

Columns and labels:
[1] = system: Mus musculus; assay: Effect of compound on total white blood cell count in BDG1 male mice, after intraperitoneal administration at a dose of 12.57 mg/kg on day 5; assay type: functional
Method in brief: (§1)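 BDG₁ male mice received a single ip dose on day 0. The dose series topped out at the LD₅₀ level, or at twice the optimal dose for some agents. Total white blood cell count was taken on days 3, 5 and 7 and expressed as % change from untreated controls. Significance was set at p ≤ 0.05 or p ≤ 0.01.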

[2] = system: Mus musculus; assay: Effect of compound on total white blood cell count in BDG1 male mice, after intraperitoneal administration at a dose of 12.57 mg/kg on day 7; assay type: functional; method in brief: as §1
[3] = system: Mus musculus; assay: Effect of compound on total white blood cell count in BDG1 male mice, after intraperitoneal administration at a dose of 12.57 mg/kg on day 3; assay type: functional; method in brief: as §1
[4] = system: Mus musculus; assay: Effect of compound on total white blood cell count in BDG1 male mice, after intraperitoneal administration at a dose of 17 mg/kg on day 3; assay type: functional
Method in brief: (§2)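 Single ip dose given on day 0 to BDG1 male mice over a descending dose series. Total white blood cell count is expressed as % change from untreated control on days 3, 5 and 7. Significance is flagged at p ≤ 0.05 and p ≤ 0.01.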

[5] = system: Mus musculus; assay: Effect of compound on total white blood cell count in BDG1 male mice, after intraperitoneal administration at a dose of 17 mg/kg on day 5; assay type: functional; method in brief: as §2
[6] = system: Mus musculus; assay: Effect of compound on total white blood cell count in BDG1 male mice, after intraperitoneal administration at a dose of 17 mg/kg on day 7; assay type: functional; method in brief: as §2
[7] = organism: Mus musculus; assay: Half-wave potential produced by the compound at their optimal dose; assay type: functional; design: unit not given here
[8] = system: Mus musculus; assay: Effect of compound on total white blood cell count in BDG1 male mice, after intraperitoneal administration at a dose of 9.56 mg/kg on day 3; assay type: functional
Method in brief: (§3)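 Single ip dose given on day 0 to BDG₁ male mice. Total white blood cell count measured on days 3, 5 and 7, expressed as % change from control. Highest dose was at the LD₅₀, or at twice the optimal dose where so footnoted. Significance reported at p ≤ 0.05 and p ≤ 0.01. D marks death of one or more mice.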

[9] = system: Mus musculus; assay: Effect of compound on total white blood cell count in BDG1 male mice, after intraperitoneal administration at a dose of 9.56 mg/kg on day 5; assay type: functional; method in brief: as §3
[10] = system: Mus musculus; assay: Effect of compound on total white blood cell count in BDG1 male mice, after intraperitoneal administration at a dose of 9.56 mg/kg on day 7; assay type: functional; method in brief: as §3
[11] = system: Mus musculus; assay: Minimum effective dose that show activity against P-388 murine leukemia cells in CDF1 female mice, after intraperitoneal administration (optimal dose is 12.8 mg/kg); assay type: functional; settings: P388, ip, read-out: MED
Method in brief: (§4)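 10⁶ P-388 ascites cells implanted ip in CDF₁ female mice. Six mice per dose, 10 saline-injected controls, and a concurrent mitomycin C reference group. %T/C = median survival time of treated/control × 100. MED is the lowest dose giving %T/C > 125. Therapeutic ratio = optimal dose/MED.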

[12] = system: Mus musculus; assay: Antitumor activity against P-388 murine leukemia cells in CDF1 female mice after intraperitoneal administration at the specified optimal dose of 12.8 mg/kg; assay type: functional
[13] = Therapeutic ratio is expressed as ratio of optimal dose and minimum effective dose; assay type: ADME; settings: mouse; read-out: TR; method in brief: as §4
[14] = system: Mus musculus; assay: Effect of compound on total white blood cell count in BDG1 male mice, after intraperitoneal administration at a dose of 68.0 mg/kg on day 3; assay type: functional; method in brief: as §3
[15] = system: Mus musculus; assay: Effect of compound on total white blood cell count in BDG1 male mice, after intraperitoneal administration at a dose of 68.0 mg/kg on day 5; assay type: functional; method in brief: as §3
[16] = system: Mus musculus; assay: Effect of compound on total white blood cell count in BDG1 male mice, after intraperitoneal administration at a dose of 68.0 mg/kg on day 7; assay type: functional; method in brief: as §3
[17] = system: Mus musculus; assay: Effect of compound on total white blood cell count in BDG1 male mice, after intraperitoneal administration at a dose of 51 mg/kg on day 5; assay type: functional; method in brief: as §3
[18] = system: Mus musculus; assay: Effect of compound on total white blood cell count in BDG1 male mice, after intraperitoneal administration at a dose of 51 mg/kg on day 3; assay type: functional; method in brief: as §3
[19] = system: Mus musculus; assay: Effect of compound on total white blood cell count in BDG1 male mice, after intraperitoneal administration at a dose of 51 mg/kg on day 7; assay type: functional; method in brief: as §3
[20] = system: Mus musculus; assay: Effect of compound on total white blood cell count in BDG1 male mice, after intraperitoneal administration at a dose of 1.3 mg/kg on day 5; assay type: functional; method in brief: as §1
[21] = system: Mus musculus; assay: Effect of compound on total white blood cell count in BDG1 male mice, after intraperitoneal administration at a dose of 1.3 mg/kg on day 7; assay type: functional; method in brief: as §1
[22] = system: Mus musculus; assay: Effect of compound on total white blood cell count in BDG1 male mice, after intraperitoneal administration at a dose of 1.3 mg/kg on day 3; assay type: functional; method in brief: as §1
[23] = system: Mus musculus; assay: Effect of compound on total white blood cell count in BDG1 male mice, after intraperitoneal administration at a dose of 1.7 mg/kg on day 3; assay type: functional; method in brief: as §1
[24] = system: Mus musculus; assay: Effect of compound on total white blood cell count in BDG1 male mice, after intraperitoneal administration at a dose of 1.7 mg/kg on day 5; assay type: functional; method in brief: as §1
[25] = system: Mus musculus; assay: Effect of compound on total white blood cell count in BDG1 male mice, after intraperitoneal administration at a dose of 1.7 mg/kg on day 7; assay type: functional; method in brief: as §1
[26] = organism: Mus musculus; assay: Degree of leukopenia produced by compound is assessed form Percent change in white cells on days 5; assay type: functional; method in brief: as §1
[27] = system: Mus musculus; assay: Effect of compound on total white blood cell count in BDG1 male mice, after intraperitoneal administration at a dose of 0.96 mg/kg on day 3; assay type: functional; method in brief: as §1
[28] = system: Mus musculus; assay: Effect of compound on total white blood cell count in BDG1 male mice, after intraperitoneal administration at a dose of 0.96 mg/kg on day 5; assay type: functional; method in brief: as §1
[29] = system: Mus musculus; assay: Effect of compound on total white blood cell count in BDG1 male mice, after intraperitoneal administration at a dose of 0.96 mg/kg on day 7; assay type: functional; method in brief: as §1
[30] = system: Mus musculus; assay: Minimum effective dose that show activity against P-388 murine leukemia cells in CDF1 female mice, after intraperitoneal administration (optimal dose is 3.2 mg/kg); assay type: functional; settings: P388, ip, read-out: MED; method in brief: as §4
[31] = system: Mus musculus; assay: Antitumor activity against P-388 murine leukemia cells in CDF1 female mice after intraperitoneal administration at the specified optimal dose of 3.2 mg/kg; assay type: functional

C#CCNC1=C(C)C(=O)C2=C(C1=O)[C@H](COC(N)=O)C1(OC)[C@@H]3N[C@@H]3CN21 (stereo not given in full)
Change [1]: -69% | Change [2]: -52% | Change [3]: -68% | Change [4]: -80% | Change [5]: -75% | Change [6]: -73% | E1/2 [7]: -0.41 | Change [8]: -59% | Change [9]: -56% | Change [10]: -28% | minimal effective dose [11]: 0.2 mg/kg | T/C [12]: 358% | selectivity ratio [13]: 64

COC12[C@@H]3N[C@@H]3CN1C1=C(C(=O)C(NCCCl)=C(C)C1=O)[C@@H]2COC(N)=O (stereo not given in full)
Change [14]: -71% | Change [15]: -63% | Change [16]: -35% | Change [17]: -61% | Change [18]: -55% | Change [19]: -23% | T/C [12]: 190% | selectivity ratio [13]: 8

COC1=C(C)C(=O)C2=C(C1=O)[C@@H](COC(N)=O)[C@@]1(OC)[C@H]3N[C@H]3CN21 [MITOMYCIN A]
Change [20]: -15% | Change [21]: -9% | Change [22]: -12% | Change [23]: -28% | Change [24]: -24% | Change [25]: 5% | Change [26]: -2% | Change [27]: -11% | Change [28]: -25% | Change [29]: 4% | E1/2 [7]: -0.21 | minimal effective dose [30]: 0.05 mg/kg | T/C [31]: 180% | selectivity ratio [13]: 64
